The source made the active and inactive calls.
Assays:
Staphylococcus aureus [1] = assay: Downregulation of sodium ABC transporter ATP-binding protein expression in Staphylococcus aureus measured after 2 hrs by LC-MS/MS analysis; type: functional
In short: (§1)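 S. aureus ATCC 25923 at OD600 0.6 exposed to compound or DMSO control for 2 h at 37°C, normalized to OD600 1.1 and PBS-washed. Cells were pressure-cycling lysed in 100 mM ammonium bicarbonate, and 50 μg protein was acetone-precipitated, reduced and alkylated, then Trypsin/Lys-C digested and C18-desalted. About 1 μg peptides went to LC-MS/MS. Label-free quantitation kept proteins present in all 3 samples, filtered at p <0.05.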

Staphylococcus aureus [2] = assay: Downregulation of protein EssC expression in Staphylococcus aureus measured after 2 hrs by LC-MS/MS analysis; type: functional; in short: as §1
Staphylococcus aureus [3] = assay: Upregulation of ribonuclease HIII expression in Staphylococcus aureus measured after 2 hrs by LC-MS/MS analysis; type: functional; in short: as §1
Staphylococcus aureus [4] = assay: Antibacterial activity against Staphylococcus aureus MRSA ATCC 33592 assessed as inhibition of bacterial growth incubated for 18 to 20 hrs by broth microdilution method; type: functional; conditions: time 18-20 hrs
In short: (§2)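 Broth microdilution per CLSI. Inoculum at 0.5 McFarland, diluted in cation-adjusted Mueller Hinton broth to about 5 × 10^5 CFU/mL. Serial compound dilutions incubated aerobically at 37° C for 18–20 hours. MIC taken as the lowest concentration completely inhibiting visible growth.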

Staphylococcus aureus [5] = assay: Downregulation of PyrF protein expression in Staphylococcus aureus assessed as log2 of fold change in protein level measured after 2 hrs by LC-MS/MS analysis relative to control; type: functional
In short: (§3)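 S. aureus ATCC 25923 at OD600 0.6 was treated with compound or DMSO for 2 h at 37 °C, normalised to OD600 1.1, and washed in PBS. Cells were pressure-lysed in 100 mM ammonium bicarbonate, then acetone-precipitated, reduced with DTT, alkylated with iodoacetamide, and digested with trypsin/Lys-C. Peptides were desalted and run on LC-MS/MS. Label-free quantitation used proteins present in all 3 samples, filtered at p<0.05 against DMSO.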

Staphylococcus aureus [6] = assay: Downregulation of oxidoreductase protein expression in Staphylococcus aureus measured after 2 hrs by LC-MS/MS analysis; type: functional; in short: as §1
Staphylococcus aureus [7] = assay: Upregulation of L-serine dehydratase, iron-sulfurdependent subunit alpha expression in Staphylococcus aureus measured after 2 hrs by LC-MS/MS analysis; type: functional; in short: as §1
Staphylococcus aureus [8] = assay: Downregulation of GloB protein expression in Staphylococcus aureus assessed as log2 of fold change in protein level measured after 2 hrs by LC-MS/MS analysis relative to control; type: functional; in short: as §3
Staphylococcus aureus [9] = assay: Downregulation of type VII secretion protein EsaB protein expression in Staphylococcus aureus measured after 2 hrs by LC-MS/MS analysis; type: functional; in short: as §1
Staphylococcus aureus [10] = assay: Downregulation of MtaB protein expression in Staphylococcus aureus assessed as log2 of fold change in protein level measured after 2 hrs by LC-MS/MS analysis relative to control; type: functional; in short: as §3
Staphylococcus aureus [11] = assay: Upregulation of heme uptake system protein IsdE expression in Staphylococcus aureus measured after 2 hrs by LC-MS/MS analysis; type: functional; in short: as §1
Staphylococcus aureus [12] = assay: Downregulation of CDP-diacylglycerol-glycerol-3-phosphate-3-phosphatidyltransferase protein expression in Staphylococcus aureus measured after 2 hrs by LC-MS/MS analysis; type: functional; in short: as §3
Staphylococcus aureus [13] = assay: Downregulation of NarG protein expression in Staphylococcus aureus assessed as log2 of fold change in protein level measured after 2 hrs by LC-MS/MS analysis relative to control; type: functional; in short: as §3
Listeria monocytogenes = assay: Antibacterial activity against Listeria monocytogenes ATCC 19111 assessed as inhibition of bacterial growth incubated for 18 to 20 hrs by broth microdilution method; type: functional; conditions: time 18-20 hrs
In short: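 Broth microdilution with a 0.5 McFarland inoculum diluted in tryptic soy broth to about 5 × 10^5 CFU/mL. Serial compound dilutions incubated aerobically at 37° C for 18–20 hours. MIC read visually as the lowest concentration with no growth.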

Staphylococcus aureus [14] = assay: Downregulation of CarB protein expression in Staphylococcus aureus assessed as log2 of fold change in protein level measured after 2 hrs by LC-MS/MS analysis relative to control; type: functional; in short: as §3
Staphylococcus aureus [15] = assay: Downregulation of ortho-poxovirus protein expression in Staphylococcus aureus measured after 2 hrs by LC-MS/MS analysis; type: functional; in short: as §1
Staphylococcus aureus [16] = assay: Downregulation of nitrite reductase (NAD(P)H) small subunit protein expression in Staphylococcus aureus measured after 2 hrs by LC-MS/MS analysis; type: functional; in short: as §1
Mus musculus = assay: Acceleration of wound healing in methicillin-resistant Staphylococcus aureus USA300 infected Balb/c mouse model assessed as reduction in IL-1beta level in skin wounds administered topically twice daily 2 days post infection and measured after 5 days post compound treatment; type: functional, organism-based; conditions: time 5.0 day
In short: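 Mice had two 6-mm dorsal excisional wounds, each infected with 20 μL of 4.2×10^9 CFU/mL MRSA USA300 and covered with Tegaderm. Treatment began 2 days after infection (n=5 per group): 2% compound in petroleum jelly applied topically twice daily for 5 days. Right-wound homogenates in PBS were centrifuged, supernatants pooled per group, and protein normalised by BCA. Cytokines were measured by mouse cytokine array (pg/mL).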

Staphylococcus aureus [17] = assay: Downregulation of glycero-phosphodiester phosphodiesterase protein expression in Staphylococcus aureus measured after 2 hrs by LC-MS/MS analysis; type: functional; in short: as §3
Staphylococcus aureus [18] = assay: Upregulation of zinc ABC transporter ATP-binding protein expression in Staphylococcus aureus measured after 2 hrs by LC-MS/MS analysis; type: functional; in short: as §1
Staphylococcus aureus [19] = assay: Antibacterial activity against Staphylococcus aureus ATCC 25923 assessed as inhibition of bacterial growth incubated for 18 to 20 hrs by broth microdilution method; type: functional; conditions: time 18-20 hrs; in short: as §2
HaCaT = assay: Cytotoxicity against human HaCaT cells assessed as reduction in cell viability measured upto 64 ug/ml incubated for 2 hrs by MTS assay; type: toxicity, cell-based; conditions: dose < 64 µg/ml
In short: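 Human keratinocytes exposed to compound at 16, 32, 64 and 128 μg/mL in sextuplicate for 2 hours at 37 °C with 5% CO2. DMSO served as the baseline control. MTS reagent added, then 3 h further incubation, and absorbance read at OD490.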

Staphylococcus aureus [20] = assay: Downregulation of signal peptidase II protein expression in Staphylococcus aureus measured after 2 hrs by LC-MS/MS analysis; type: functional; in short: as §1
Staphylococcus aureus [21] = assay: Upregulation of Cro/CI family transcriptional regulator expression in Staphylococcus aureus measured after 2 hrs by LC-MS/MS analysis; type: functional; in short: as §1
Staphylococcus aureus [22] = assay: Downregulation of multifunctional 2,3-cyclic-nucleotide 2-phosphodiesterase/5-nucleotidase/3-nucleotidase protein expression in Staphylococcus aureus measured after 2 hrs by LC-MS/MS analysis; type: functional; in short: as §1

CC1CC(C)CN(S(=O)(=O)c2ccc(C(=O)Nc3nnc(-c4ccc(C(F)(F)F)cc4)o3)cc2)C1 (stereo not given)
-2: log2FC (Staphylococcus aureus [8]) | log2FC (Staphylococcus aureus [10]) | log2FC (Staphylococcus aureus [13]) | log2FC (Staphylococcus aureus [14])
0.06 mg/L: MIC (Listeria monocytogenes)
-2.2: log2FC (Staphylococcus aureus [5])
0.25 mg/L: MIC (Staphylococcus aureus [4]) | MIC (Staphylococcus aureus [19])
Non-Toxic: Activity (HaCaT)
active: Activity (Staphylococcus aureus [1]) | Activity (Staphylococcus aureus [2]) | Activity (Staphylococcus aureus [3]) | Activity (Staphylococcus aureus [6]) | Activity (Staphylococcus aureus [7]) | Activity (Staphylococcus aureus [9]) | Activity (Staphylococcus aureus [11]) | Activity (Staphylococcus aureus [12]) | Activity (Staphylococcus aureus [15]) | Activity (Staphylococcus aureus [16]) | Activity (Mus musculus) | Activity (Staphylococcus aureus [17]) | Activity (Staphylococcus aureus [18]) | Activity (Staphylococcus aureus [20]) | Activity (Staphylococcus aureus [21]) | Activity (Staphylococcus aureus [22])

Reference: ChEMBL document CHEMBL5154895, “Mechanistic Studies and In Vivo Efficacy of an Oxadiazole-Containing Antibiotic” (J Med Chem, 2022)
